Assay results from ChEMBL document CHEMBL4130543, “Bacilotetrins A and B, Anti-Staphylococcal Cyclic-Lipotetrapeptides from a Marine-Derived Bacillus subtilis” (J Nat Prod, 2017).
In brackets after ≈: the same amount, converted by molar mass. Activity calls are given as the source filed them. No cut-off for these calls is given here.

Tests used:
[1] = tested on: Staphylococcus aureus; experiment: Antibacterial activity against methicillin-resistant Staphylococcus aureus isolate XU2120 after 24 hrs by MTT dye based broth microdilution method; type: functional; conditions: isolate XU2120, 24 h
[2] = tested on: Staphylococcus aureus; experiment: Antibacterial activity against methicillin-resistant Staphylococcus aureus RN4220 after 24 hrs by MTT dye based broth microdilution method; type: functional
[3] = tested on: Staphylococcus aureus; experiment: Antibacterial activity against methicillin-resistant Staphylococcus aureus SA1199B after 24 hrs by MTT dye based broth microdilution method; type: functional
[4] = Cytotoxicity against human hepatic cancer cells at 3 to 30 ug/ml after 48 hrs by SRB assay; type: cell-based
Outline: (§1)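 Cells plated in 96-well format with test samples at 30, 10 and 3 μg/mL for 48 h. Adherent cells fixed in 50% (wt/vol) trichloroacetic acid, stained 60 min with 0.4% sulforhodamine B in 1% acetic acid, bound dye dissolved in 10 mM Tris base, absorbance read at 510 nm.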

[5] = tested on: Staphylococcus aureus; experiment: Antibacterial activity against […] after 24 hrs by MTT dye based broth microdilution method; type: functional; conditions: ATCC 25923, 24 h
[6] = tested on: Prostatic carcinoma cell; experiment: Cytotoxicity against human prostate cancer cells at 3 to 30 ug/ml after 48 hrs by SRB assay; type: cell-based; outline: as §1
[7] = tested on: Staphylococcus aureus; experiment: Antibacterial activity against methicillin-resistant Staphylococcus aureus isolate EMRSA-15 after 24 hrs by MTT dye based broth microdilution method; type: functional

For `CCC(C)CCCCCCC[C@@H]1CC(=O)N[C@@H](CC(C)C)C(=O)N[C@@H](CC(C)C)C(=O)N[C@@H](CC(C)C)C(=O)N[C@@H](CCC(=O)O)C(=O)O1` (some centres undefined), the MIC [1] was 16 µg/mL (≈ 23 µM), the MIC ([2]; RN4220, 24 h) was 32 µg/mL (≈ 46 µM) and the MIC [3] was 8 µg/mL (≈ 11.5 µM). For the same compound, the Activity [4] was “Non-Toxic”, the MIC [5] was 8 µg/mL (≈ 11.5 µM) and the Activity [6] was “Non-Toxic”. For the same compound, the MIC [7] was “inactive”.

Compound `CCn1cc(C(=O)O)c(=O)c2cc(F)c(N3CCNCC3)cc21` [NORFLOXACIN] has an MIC [1] of 16 µg/mL (≈ 50.1 µM), an MIC ([2]; RN4220, 24 h) of 2 µg/mL (≈ 6.26 µM) and an MIC [3] of 64 µg/mL (≈ 200 µM). The MIC [5] was 16 µg/mL (≈ 50.1 µM) and the MIC ([7]; isolate EMRSA-15, 24 h) was 4 µg/mL (≈ 12.5 µM).

In the case of `CCC(C)CC(C)CCCCC[C@@H]1CC(=O)N[C@@H](CC(C)C)C(=O)N[C@@H](CC(C)C)C(=O)N[C@@H](CC(C)C)C(=O)N[C@@H](CCC(=O)O)C(=O)O1` (some centres undefined), the MIC [1] is reported as 16 µg/mL (≈ 22.6 µM), the MIC [2] is reported as “inactive” and the MIC [3] is reported as 32 µg/mL (≈ 45.1 µM). For the same compound, the Activity [4] was “Non-Toxic”, the MIC [5] was 16 µg/mL (≈ 22.6 µM) and the Activity [6] was “Non-Toxic”. The MIC [7] was “inactive”.
